Measured values taken from ChEMBL document CHEMBL1649165, “Activity profile in vitro of micafungin against Spanish clinical isolates of common and emerging species of yeasts and molds” (2009).
In brackets after ≈: the same amount, converted by molar mass.

Key:
Type in all cases: functional
Candida albicans = assay: Antimicrobial activity against Candida albicans by broth microdilution method
How it was run: (§1)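 Clinical isolates from human patients, tested by broth microdilution using the AFST-EUCAST reference procedure for fermentative yeasts. The MIC was read per that reference method.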

Pichia kudriavzevii = assay: Antimicrobial activity against Candida krusei by broth microdilution method; how it was run: as §1
Clavispora lusitaniae = assay: Antimicrobial activity against Candida lusitaniae by broth microdilution method; how it was run: as §1
Kluyveromyces marxianus = assay: Antimicrobial activity against Candida kefyr by broth microdilution method; how it was run: as §1
Torulaspora delbrueckii = assay: Antimicrobial activity against Candida coliculosa by broth microdilution method; how it was run: as §1
Pichia norvegensis = assay: Antimicrobial activity against Candida norvegensis by broth microdilution method; how it was run: as §1
[Candida] intermedia = Antimicrobial activity against Candida intermedia by broth microdilution method; conditions: Sungouiella intermedia; how it was run: as §1
[Candida] inconspicua = Antimicrobial activity against Candida inconspicua by broth microdilution method; conditions: Pichia inconspicua; how it was run: as §1
[Candida] zeylanoides = Antimicrobial activity against Candida zeylanoides by broth microdilution method; conditions: Dujonia zeylanoides; how it was run: as §1
Magnusiomyces capitatus = assay: Antimicrobial activity against Dipodascus capitatus by broth microdilution method
Saccharomyces cerevisiae = assay: Antimicrobial activity against Saccharomyces cerevisiae by broth microdilution method
Geotrichum candidum = assay: Antimicrobial activity against Galactomyces geotrichum by broth microdilution method
[1] = tested on: Cryptococcus deneoformans; assay: Antimicrobial activity against Cryptococcus neoformans var. neoformans by broth microdilution method
How it was run: (§2)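 Clinical isolates of nonfermentative yeasts, tested by broth microdilution following EUCAST recommendations. The only change from that method was a minor modification to improve growth.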

Trichosporon asahii = assay: Antimicrobial activity against Trichosporon asahii by broth microdilution method
How it was run: (§3)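 Nonfermentative yeast clinical isolates (Rhodotorula, Trichosporon) tested by broth microdilution. The EUCAST yeast recommendations were followed strictly, with one minor modification to improve growth. MIC was read as the endpoint.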

Trichosporon ovoides = assay: Antimicrobial activity against Trichosporon ovoides by broth microdilution method; how it was run: as §3
Naganishia albida = assay: Antimicrobial activity against Cryptococcus albidus by broth microdilution method; how it was run: as §2
Papiliotrema laurentii = assay: Antimicrobial activity against Cryptococcus laurentii by broth microdilution method; how it was run: as §2
Aspergillus niger = assay: Antimicrobial activity against Aspergillus niger by broth microdilution method
How it was run: (§4)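 Clinical mould isolates, tested by broth microdilution using the AFST-EUCAST reference method for filamentous fungi. For echinocandins, the endpoint was the minimum effective concentration: the lowest drug concentration giving aberrant hyphal growth, read with an inverted microscope.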

Aspergillus sydowii = assay: Antimicrobial activity against Aspergillus sydowii by broth microdilution method; how it was run: as §4
Aspergillus versicolor = assay: Antimicrobial activity against Aspergillus versicolor by broth microdilution method; how it was run: as §4
Aspergillus ochraceus = assay: Antimicrobial activity against Aspergillus ochraceus by broth microdilution method; how it was run: as §4
Fennellia nivea = assay: Antimicrobial activity against Aspergillus niveus by broth microdilution method; how it was run: as §4
Aspergillus sclerotiorum = assay: Antimicrobial activity against Aspergillus sclerotiorum by broth microdilution method; how it was run: as §4
Aspergillus glaucus = assay: Antimicrobial activity against Aspergillus glaucus by broth microdilution method; how it was run: as §4
Fusarium solani = assay: Antimicrobial activity against Fusarium solani by broth microdilution method
How it was run: (§5)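 Filamentous fungus clinical isolates tested by the AFST-EUCAST reference broth microdilution method for moulds. For echinocandins, the endpoint was the minimum effective concentration: the lowest drug concentration giving aberrant hyphal growth, read with an inverted microscope.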

Fusarium oxysporum = assay: Antimicrobial activity against Fusarium oxysporum by broth microdilution method; how it was run: as §4
Paecilomyces lilacinus = assay: Antimicrobial activity against Paecilomyces lilacinus by broth microdilution method; conditions: Purpureocillium lilacinum; how it was run: as §5
[2] = tested on: Scopulariopsis brevicaulis; assay: Antimicrobial activity against Scopulariopsis brevicaulis by broth microdilution method; how it was run: as §5
Phialemonium curvatum = assay: Antimicrobial activity against Phialemonium curvatum by broth microdilution method; conditions: Thyridium curvatum; how it was run: as §5
Fusarium reticulatum = assay: Antimicrobial activity against Fusarium reticulatum by broth microdilution method; how it was run: as §5
Neurospora sitophila = assay: Antimicrobial activity against Chrysonilia sitophila by broth microdilution method; how it was run: as §4
Scedosporium apiospermum = assay: Antimicrobial activity against Scedosporium apiospermum by broth microdilution method; how it was run: as §5
Lomentospora prolificans = assay: Antimicrobial activity against Scedosporium prolificans by broth microdilution method; how it was run: as §5
Lewia infectoria = assay: Antimicrobial activity against Alternaria infectoria by broth microdilution method; how it was run: as §4
Aureobasidium pullulans = assay: Antimicrobial activity against Aureobasidium pullulans by broth microdilution method
Scytalidium hyalinum = assay: Antimicrobial activity against Scytalidium hyalinum by broth microdilution method; conditions: Neoscytalidium hyalinum; how it was run: as §5
Lecythophora hoffmannii = assay: Antimicrobial activity against Lecythophora hoffmannii by broth microdilution method; conditions: Coniochaeta hoffmannii; how it was run: as §5
Lichtheimia corymbifera = assay: Antimicrobial activity against Mycocladus corymbiferus by broth microdilution method; how it was run: as §5
Rhizomucor = assay: Antimicrobial activity against Rhizomucor spp.by broth microdilution method; how it was run: as §5
Exophiala jeanselmei = assay: Antimicrobial activity against Exophiala jeanselmei by broth microdilution method

C[C@@H]1[C@H](O)[C@@H](C)/C=C/C=C/C=C/C=C/C=C/C=C/C=C/[C@H](O[C@@H]2O[C@H](C)[C@@H](O)[C@H](N)[C@@H]2O)C[C@@H]2O[C@](O)(C[C@@H](O)C[C@@H](O)[C@H](O)CC[C@@H](O)C[C@@H](O)CC(=O)O[C@H]1C)C[C@H](O)[C@H]2C(=O)O [AMPHOTERICIN B] gave an MIC50 (Candida albicans) of 0.06 µg/mL (≈ 0.0649 µM), an MIC90 (Candida albicans) of 0.12 µg/mL (≈ 0.13 µM) and an MIC50 (Pichia kudriavzevii) of 0.5 µg/mL (≈ 0.541 µM). For the same compound, the MIC90 (Pichia kudriavzevii) was 0.5 µg/mL (≈ 0.541 µM), the MIC50 (Clavispora lusitaniae) was 0.06 µg/mL (≈ 0.0649 µM) and the MIC90 (Clavispora lusitaniae) was 0.12 µg/mL (≈ 0.13 µM). For the same compound, the MIC50 (Kluyveromyces marxianus) was 0.25 µg/mL (≈ 0.271 µM), the MIC90 (Kluyveromyces marxianus) was 0.5 µg/mL (≈ 0.541 µM) and the MIC50 (Torulaspora delbrueckii) was 0.12 µg/mL (≈ 0.13 µM). It also gave an MIC90 (Torulaspora delbrueckii) of 1 µg/mL (≈ 1.08 µM), an MIC50 (Pichia norvegensis) of 0.12 µg/mL (≈ 0.13 µM) and an MIC90 (Pichia norvegensis) of 1 µg/mL (≈ 1.08 µM). The MIC50 ([Candida] intermedia) was 0.12 µg/mL (≈ 0.13 µM), the MIC90 ([Candida] intermedia) was 1 µg/mL (≈ 1.08 µM) and the MIC50 ([Candida] inconspicua) was 0.12 µg/mL (≈ 0.13 µM). The MIC90 ([Candida] inconspicua) was 1 µg/mL (≈ 1.08 µM), the MIC50 ([Candida] zeylanoides) was 0.12 µg/mL (≈ 0.13 µM) and the MIC90 ([Candida] zeylanoides) was 1 µg/mL (≈ 1.08 µM). The MIC50 (Magnusiomyces capitatus) was 0.5 µg/mL (≈ 0.541 µM), the MIC90 (Magnusiomyces capitatus) was 0.5 µg/mL (≈ 0.541 µM) and the MIC50 (Saccharomyces cerevisiae) was 0.12 µg/mL (≈ 0.13 µM). For the same compound, the MIC90 (Saccharomyces cerevisiae) was 0.25 µg/mL (≈ 0.271 µM), the MIC50 (Geotrichum candidum) was 0.25 µg/mL (≈ 0.271 µM) and the MIC90 (Geotrichum candidum) was 0.5 µg/mL (≈ 0.541 µM). It also gave an MIC50 [1] of 0.12 µg/mL (≈ 0.13 µM), an MIC90 [1] of 2 µg/mL (≈ 2.16 µM) and an MIC50 (Trichosporon asahii) of 8 µg/mL (≈ 8.66 µM). It also gave an MIC90 (Trichosporon asahii) of over 16 µg/mL, an MIC50 (Trichosporon ovoides) of 0.5 µg/mL (≈ 0.541 µM) and an MIC90 (Trichosporon ovoides) of 8 µg/mL (≈ 8.66 µM). The MIC50 (Naganishia albida) was 0.5 µg/mL (≈ 0.541 µM), the MIC90 (Naganishia albida) was 8 µg/mL (≈ 8.66 µM) and the MIC50 (Papiliotrema laurentii) was 0.5 µg/mL (≈ 0.541 µM). The MIC90 (Papiliotrema laurentii) was 8 µg/mL (≈ 8.66 µM), the MIC50 (Aspergillus niger) was 0.25 µg/mL (≈ 0.271 µM) and the MIC90 (Aspergillus niger) was 0.25 µg/mL (≈ 0.271 µM). The MIC50 (Aspergillus sydowii) was 1 µg/mL (≈ 1.08 µM), the MIC90 (Aspergillus sydowii) was 2 µg/mL (≈ 2.16 µM) and the MIC50 (Aspergillus versicolor) was 1 µg/mL (≈ 1.08 µM). For the same compound, the MIC90 (Aspergillus versicolor) was 2 µg/mL (≈ 2.16 µM), the MIC50 (Aspergillus ochraceus) was 0.5 µg/mL (≈ 0.541 µM) and the MIC90 (Aspergillus ochraceus) was over 16 µg/mL. The MIC50 (Fennellia nivea) was 0.5 µg/mL (≈ 0.541 µM), the MIC90 (Fennellia nivea) was over 16 µg/mL and the MIC50 (Aspergillus sclerotiorum) was 0.5 µg/mL (≈ 0.541 µM). It also gave an MIC90 (Aspergillus sclerotiorum) of over 16 µg/mL, an MIC50 (Aspergillus glaucus) of 0.5 µg/mL (≈ 0.541 µM) and an MIC90 (Aspergillus glaucus) of over 16 µg/mL. It also gave an MIC50 (Fusarium solani) of 1 µg/mL (≈ 1.08 µM), an MIC90 (Fusarium solani) of 2 µg/mL (≈ 2.16 µM) and an MIC50 (Fusarium oxysporum) of 1 µg/mL (≈ 1.08 µM). It also gave an MIC90 (Fusarium oxysporum) of 2 µg/mL (≈ 2.16 µM), an MIC50 (Paecilomyces lilacinus) of over 16 µg/mL and an MIC90 (Paecilomyces lilacinus) of over 16 µg/mL. For the same compound, the MIC50 [2] was 0.5 µg/mL (≈ 0.541 µM), the MIC90 [2] was over 16 µg/mL and the MIC50 (Phialemonium curvatum) was 0.5 µg/mL (≈ 0.541 µM). For the same compound, the MIC90 (Phialemonium curvatum) was over 16 µg/mL, the MIC50 (Fusarium reticulatum) was 0.5 µg/mL (≈ 0.541 µM) and the MIC90 (Fusarium reticulatum) was over 16 µg/mL. The MIC50 (Neurospora sitophila) was 0.5 µg/mL (≈ 0.541 µM), the MIC90 (Neurospora sitophila) was over 16 µg/mL and the MIC50 (Scedosporium apiospermum) was 4 µg/mL (≈ 4.33 µM). The MIC90 (Scedosporium apiospermum) was over 16 µg/mL, the MIC50 (Lomentospora prolificans) was over 16 µg/mL and the MIC90 (Lomentospora prolificans) was over 16 µg/mL. It also gave an MIC50 (Lewia infectoria) of 0.06 µg/mL (≈ 0.0649 µM), an MIC90 (Lewia infectoria) of over 16 µg/mL and an MIC50 (Aureobasidium pullulans) of 0.25 µg/mL (≈ 0.271 µM). The MIC90 (Aureobasidium pullulans) was 1 µg/mL (≈ 1.08 µM), the MIC50 (Scytalidium hyalinum) was 0.25 µg/mL (≈ 0.271 µM) and the MIC90 (Scytalidium hyalinum) was 1 µg/mL (≈ 1.08 µM). For the same compound, the MIC50 (Lecythophora hoffmannii) was 0.25 µg/mL (≈ 0.271 µM), the MIC90 (Lecythophora hoffmannii) was 1 µg/mL (≈ 1.08 µM) and the MIC50 (Lichtheimia corymbifera) was 0.12 µg/mL (≈ 0.13 µM). It also gave an MIC90 (Lichtheimia corymbifera) of 0.25 µg/mL (≈ 0.271 µM), an MIC50 (Rhizomucor) of 2 µg/mL (≈ 2.16 µM) and an MIC90 (Rhizomucor) of over 16 µg/mL. It also gave an MIC50 (Exophiala jeanselmei) of 0.25 µg/mL (≈ 0.271 µM) and an MIC90 (Exophiala jeanselmei) of 1 µg/mL (≈ 1.08 µM).
